Test results taken from ChEMBL document CHEMBL1773028, “Pentasaccharide resin glycosides from Ipomoea pes-caprae” (2011).
Calls of active or inactive are those of the source. No cut-off for these calls is given here.

Legend:
NCI/ADR-RES [1] = assay: Reversal fold, ratio of IC50 for doxorubicin alone to IC50 for doxorubicin in presence of compound in human MCF7/ADR cells after 48 hrs by MTT assay; assay type: functional
Outline: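 MCF-7/ADR cells seeded at 4.5 × 10^3 per well. Doxorubicin serially diluted 0.008–25 μg/mL, with or without 5 μg/mL sample; verapamil 5 μg/mL as positive control. MTT after 48 h. Doxorubicin IC50 computed relative to untreated cells (100%). RF = IC50 doxorubicin alone / IC50 with sample. Triplicate.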

NCI/ADR-RES [2] = assay: Cytotoxicity against multidrug-resistance human MCF7/ADR cells after 48 hrs by MTT assay; assay type: functional, cell-based
Outline: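 MCF-7/ADR cells grown in DMEM with 10% FBS, trypsinized, seeded at 4.5 × 10^4 cells/mL and held 24 h at 37 °C, 5% CO2. Compounds added in DMSO over 400 to 1 μg/mL. MTT read-out after 48 h exposure. Triplicate.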

SMILES | Ratio IC50 (NCI/ADR-RES [1]) | Activity (NCI/ADR-RES [2])
CCCCCCCCCC(=O)O[C@H]1[C@H](O[C@@H]2[C@H]3OC(=O)CCCCCCCCC[C@H](CCCCC)O[C@@H]4O[C@H](C)[C@H](O)[C@H](O)[C@H]4O[C@H](O[C@H]2C)[C@@H]3O)O[C@@H](C)[C@H](O[C@@H]2O[C@@H](C)[C@H](OC(=O)[C@@H](C)CC)[C@@H](OC(=O)/C=C/c3ccccc3)[C@H]2O)[C@H]1O[C@@H]1O[C@@H](C)[C@H](O)[C@@H](O)[C@H]1O [PESCAPREIN XXIII] | 2.9 | inactive
CCCCCCCCCC(=O)O[C@H]1[C@H](O[C@@H]2[C@H]3OC(=O)CCCCCCCCC[C@H](CCCCC)O[C@@H]4O[C@H](C)[C@H](O)[C@H](O)[C@H]4O[C@H](O[C@H]2C)[C@@H]3O)O[C@@H](C)[C@H](O[C@@H]2O[C@@H](C)[C@H](OC(=O)[C@@H](C)CC)[C@@H](O)[C@H]2OC(=O)/C=C/c2ccccc2)[C@H]1O[C@@H]1O[C@@H](C)[C@H](O)[C@@H](O)[C@H]1O [PESCAPREIN XXIV] | 1.8 | inactive
CCCCCC(=O)O[C@H]1[C@H](O[C@@H]2[C@@H](O)[C@H]3OC(=O)CCCCCCCCC[C@H](CCCCC)O[C@@H]4O[C@H](C)[C@H](O)[C@H](O)[C@H]4O[C@@H]3O[C@H]2C)O[C@@H](C)[C@H](O[C@@H]2O[C@@H](C)[C@H](OC(=O)[C@@H](C)CC)[C@@H](OC(=O)/C=C/c3ccccc3)[C@H]2O)[C@H]1O[C@@H]1O[C@@H](C)[C@H](O)[C@@H](O)[C@H]1O [PESCAPREIN XXIX] | 3.2 | inactive
CCCCCCCCCCCC(=O)O[C@H]1[C@H](O[C@@H]2[C@H]3OC(=O)CCCCCCCCC[C@H](CCCCC)O[C@@H]4O[C@H](C)[C@H](O)[C@H](O)[C@H]4O[C@H](O[C@H]2C)[C@@H]3O)O[C@@H](C)[C@H](O[C@@H]2O[C@@H](C)[C@H](OC(=O)[C@@H](C)CC)[C@@H](O)[C@H]2OC(=O)/C=C/c2ccccc2)[C@H]1O[C@@H]1O[C@@H](C)[C@H](O)[C@@H](O)[C@H]1O [PESCAPREIN XXI] | 1.5 | inactive
CCCCCCCC(=O)O[C@H]1[C@H](O[C@@H]2[C@H]3OC(=O)CCCCCCCCC[C@H](CCCCC)O[C@@H]4O[C@H](C)[C@H](O)[C@H](O)[C@H]4O[C@H](O[C@H]2C)[C@@H]3O)O[C@@H](C)[C@H](O[C@@H]2O[C@@H](C)[C@H](OC(=O)[C@@H](C)CC)[C@@H](OC(=O)/C=C/c3ccccc3)[C@H]2O)[C@H]1O[C@@H]1O[C@@H](C)[C@H](O)[C@@H](O)[C@H]1O [PESCAPREIN XXVIII] | 2.3 | inactive
CCCCC[C@H]1CCCCCCCCCC(=O)O[C@H]2[C@@H](O)[C@H](O[C@H]3[C@H](O1)O[C@H](C)[C@H](O)[C@@H]3O)O[C@@H](C)[C@@H]2O[C@@H]1O[C@@H](C)[C@H](O[C@@H]2O[C@@H](C)[C@H](OC(=O)[C@@H](C)CC)[C@@H](OC(=O)/C=C/c3ccccc3)[C@H]2O)[C@@H](O[C@@H]2O[C@@H](C)[C@H](O)[C@@H](O)[C@H]2O)[C@H]1OC(=O)[C@@H](C)CC [PESCAPREIN XXVII] | 1.9 | inactive
CCCCCCCCCC(=O)O[C@H]1[C@H](O[C@@H]2[C@H]3OC(=O)CCCCCCCCC[C@H](CCCCC)O[C@@H]4O[C@H](C)[C@H](O)[C@H](O)[C@H]4O[C@H](O[C@H]2C)[C@@H]3O)O[C@@H](C)[C@H](O[C@@H]2O[C@@H](C)[C@H](OC(=O)C(C)C)[C@@H](OC(=O)/C=C/c3ccccc3)[C@H]2O)[C@H]1O[C@@H]1O[C@@H](C)[C@H](O)[C@@H](O)[C@H]1O [PESCAPREIN XXVI] | 3.7 | inactive
CCCCCCCCCCCC(=O)O[C@H]1[C@H](O[C@@H]2[C@H]3OC(=O)CCCCCCCCC[C@H](CCCCC)O[C@@H]4O[C@H](C)[C@H](O)[C@H](O)[C@H]4O[C@H](O[C@H]2C)[C@@H]3O)O[C@@H](C)[C@H](O[C@@H]2O[C@@H](C)[C@H](OC(=O)C(C)C)[C@@H](OC(=O)/C=C/c3ccccc3)[C@H]2O)[C@H]1O[C@@H]1O[C@@H](C)[C@H](O)[C@@H](O)[C@H]1O [PESCAPREIN XXV] | 2.1 | inactive
CCCCCCCCCC(=O)O[C@H]1[C@H](O[C@@H]2[C@@H](O)[C@H]3OC(=O)CCCCCCCCC[C@H](CCCCC)O[C@@H]4O[C@H](C)[C@H](O)[C@H](O)[C@H]4O[C@@H]3O[C@H]2C)O[C@@H](C)[C@H](O[C@@H]2O[C@@H](C)[C@H](O)[C@@H](OC(=O)[C@@H](C)CC)[C@H]2O)[C@H]1O[C@@H]1O[C@@H](C)[C@H](O)[C@@H](O)[C@H]1O [PESCAPREIN XXX] | 2.3 | inactive
COc1ccc(CCN(C)CCCC(C#N)(c2ccc(OC)c(OC)c2)C(C)C)cc1OC (centres undefined) [VERAPAMIL] | 21 | 
